Measured values published in ChEMBL document CHEMBL3860041, “Synthesis, biological evaluation and molecular modeling study of some new methoxylated 2-benzylthio-quinazoline-4(3H)-ones as nonclassical antifolates” (Bioorg Med Chem Lett, 2016).

What was measured:
[1] = Growth inhibition of human MDA-MB-231 cells at 10 uM after 48 hrs by SRB assay relative to control; type: functional; conditions: MDA-MB-231, 48 h, read-out: GI
Summary of the method: (§1)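 NCI 60-cell-line panel, nine tumor subpanels; compounds tested at a single dose of 10 μM in the primary screen.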

[2] = Growth inhibition of human UO31 cells at 10 uM after 48 hrs by SRB assay relative to control; type: functional; conditions: UO-31, 48 h, read-out: GI
Summary of the method: (§2)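 Primary screen across the full NCI 60 human tumour cell line panel, which covers nine tumour subpanels. A single dose of 10 μM was applied to each line, and growth was recorded for each cell line.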

[3] = Growth inhibition of human LOXIMVI cells at 10 uM after 48 hrs by SRB assay relative to control; type: functional; conditions: LOX IMVI, read-out: GI; summary of the method: as §1
[4] = Growth inhibition of human OVCAR4 cells at 10 uM after 48 hrs by SRB assay relative to control; type: functional; conditions: OVCAR-4, 48 h, read-out: GI; summary of the method: as §1
[5] = Growth inhibition of human colon cancer cells after 48 hrs by SRB assay; type: functional; conditions: Cancer cell lines
Summary of the method: (§3)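 Follow-up NCI panel testing over a 5-log dose range for each cell line. GI50, TGI and LC50 were monitored, with 5-fluorouracil run as the positive control. Values are grouped by tumour subpanel.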

[6] = Growth inhibition of human A498 cells at 10 uM after 48 hrs by SRB assay relative to control; type: functional; conditions: A498, 48 h, read-out: GI; summary of the method: as §1
Cancer cell lines [7] = test: Potency index, ratio of 5-fluorouracil GI50 to compound GI50 for human ovarian cancer cells; type: functional
Summary of the method: (§4)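 GI50 for each cell line came from NCI panel testing over a 5-log dose range, with 5-fluorouracil tested alongside as the reference drug. The index relates the 5-fluorouracil GI50 to the compound GI50 within each tumour subpanel.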

[8] = Growth inhibition of human HOP92 cells at 10 uM after 48 hrs by SRB assay relative to control; type: functional; conditions: HOP-92, 48 h, read-out: GI; summary of the method: as §1
[9] = Growth inhibition of human RXF393 cells at 10 uM after 48 hrs by SRB assay relative to control; type: functional; conditions: RXF 393, 48 h, read-out: GI; summary of the method: as §1
[10] = Growth inhibition of human UACC62 cells at 10 uM after 48 hrs by SRB assay relative to control; type: functional; conditions: UACC-62, 48 h, read-out: GI; summary of the method: as §2
Dihydrofolate reductase = biological target: T1, Dihydrofolate reductase (Bos taurus, UniProt P00376); test: Inhibition of bovine liver DHFR preincubated for 2 mins followed by addition of FH2 as substrate and NADPH
T1 sequence (P00376 whole entry): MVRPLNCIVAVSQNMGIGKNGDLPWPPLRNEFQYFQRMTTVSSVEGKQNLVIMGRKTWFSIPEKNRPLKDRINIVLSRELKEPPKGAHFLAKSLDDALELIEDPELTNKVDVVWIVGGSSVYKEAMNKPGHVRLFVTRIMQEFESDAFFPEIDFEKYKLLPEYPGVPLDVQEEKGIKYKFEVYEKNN

[11] = Growth inhibition of human HT-29 cells at 10 uM after 48 hrs by SRB assay relative to control; type: functional; conditions: HT-29, 48 h, read-out: GI; summary of the method: as §1
[12] = Growth inhibition of human OVCAR8 cells at 10 uM after 48 hrs by SRB assay relative to control; type: functional; conditions: OVCAR-8, 48 h, read-out: GI; summary of the method: as §1
Leukemia cell = test: Potency index, ratio of 5-fluorouracil GI50 to compound GI50 for human leukemia cells; type: functional; summary of the method: as §4
[13] = Growth inhibition of human UACC257 cells at 10 uM after 48 hrs by SRB assay relative to control; type: functional; conditions: UACC-257, 48 h, read-out: GI; summary of the method: as §2
[14] = Growth inhibition of human HCC2998 cells at 10 uM after 48 hrs by SRB assay relative to control; type: functional; conditions: HCC 2998, 48 h, read-out: GI; summary of the method: as §1
[15] = Growth inhibition of human 786-0 cells at 10 uM after 48 hrs by SRB assay relative to control; type: functional; conditions: 786-0, 48 h, read-out: GI; summary of the method: as §1
[16] = Growth inhibition of human U251 cells at 10 uM after 48 hrs by SRB assay relative to control; type: functional; conditions: U-251, 48 h, read-out: GI; summary of the method: as §2
[17] = Growth inhibition of human SKOV3 cells at 10 uM after 48 hrs by SRB assay relative to control; type: functional; conditions: SK-OV-3, 48 h, read-out: GI; summary of the method: as §2
[18] = Growth inhibition of human SF539 cells at 10 uM after 48 hrs by SRB assay relative to control; type: functional; conditions: SF-539, 48 h, read-out: GI; summary of the method: as §1
[19] = Growth inhibition of human SR cells at 10 uM after 48 hrs by SRB assay relative to control; type: functional; conditions: read-out: GI; summary of the method: as §2
[20] = Growth inhibition of human MOLT4 cells at 10 uM after 48 hrs by SRB assay relative to control; type: functional; conditions: MOLT-4, 48 h, read-out: GI; summary of the method: as §1
[21] = Growth inhibition of human melanoma cells after 48 hrs by SRB assay; type: functional; conditions: Melanoma cell; summary of the method: as §3
[22] = Growth inhibition of human SF268 cells at 10 uM after 48 hrs by SRB assay relative to control; type: functional; conditions: SF-268, 48 h, read-out: GI; summary of the method: as §1
Cancer cell lines [23] = test: Potency index, ratio of 5-fluorouracil GI50 to compound GI50 for human renal cancer cells; type: functional; summary of the method: as §4
[24] = Growth inhibition of human NCI-322M cells at 10 uM after 48 hrs by SRB assay relative to control; type: functional; conditions: read-out: GI; summary of the method: as §1
Cancer cell lines [25] = test: Potency index, ratio of 5-fluorouracil GI50 to compound GI50 for human prostate cancer cells; type: functional; summary of the method: as §4
[26] = Growth inhibition of human renal cancer cells after 48 hrs by SRB assay; type: functional; conditions: Cancer cell lines; summary of the method: as §3
Cancer cell lines [27] = test: Potency index, ratio of 5-fluorouracil GI50 to compound GI50 for human CNS cancer cells; type: functional; summary of the method: as §4
[28] = Growth inhibition of human Caki1 cells at 10 uM after 48 hrs by SRB assay relative to control; type: functional; conditions: CAKI-1, 48 h, read-out: GI; summary of the method: as §1
[29] = Growth inhibition of human Hs 578T cells at 10 uM after 48 hrs by SRB assay relative to control; type: functional; conditions: read-out: GI; summary of the method: as §1
[30] = Growth inhibition of human SN12C cells at 10 uM after 48 hrs by SRB assay relative to control; type: functional; conditions: read-out: GI; summary of the method: as §2
[31] = Growth inhibition of human MCF7 cells at 10 uM after 48 hrs by SRB assay relative to control; type: functional; conditions: MCF7, 48 h, read-out: GI; summary of the method: as §1
[32] = Growth inhibition of human SK-MEL-28 cells at 10 uM after 48 hrs by SRB assay relative to control; type: functional; conditions: SK-MEL-28, 48 h, read-out: GI; summary of the method: as §2
[33] = Growth inhibition of human A549 cells at 10 uM after 48 hrs by SRB assay relative to control; type: functional; conditions: A549, 48 h, read-out: GI; summary of the method: as §1
[34] = Growth inhibition of human SK-MEL-5 cells at 10 uM after 48 hrs by SRB assay relative to control; type: functional; conditions: SK-MEL-5, 48 h, read-out: GI; summary of the method: as §2

COc1ccccc1-n1c(SCc2cc(OC)c(OC)c(OC)c2)nc2ccc(Cl)cc2c1=O
inhibition of growth at 10 µM [1]: 44.3%
inhibition of growth at 10 µM [2]: 57.4%
inhibition of growth at 10 µM [3]: 66.8%
inhibition of growth at 10 µM [4]: 37%
GI50 [5]: 3.1 µM
LC50 [5]: > 100 µM
TGI [5]: > 100 µM
inhibition of growth at 10 µM [6]: 95%
RatioGI50 (Cancer cell lines [7]): 2 - 10
inhibition of growth at 10 µM [8]: 57.1%
inhibition of growth at 10 µM [9]: 38.5%
inhibition of growth at 10 µM [10]: 65.7%
IC50 (Dihydrofolate reductase): 0.1 µM
inhibition of growth at 10 µM [11]: 92.3%
inhibition of growth at 10 µM [12]: 44.7%
RatioGI50 (Leukemia cell): 2 - 10
inhibition of growth at 10 µM [13]: < 10%
inhibition of growth at 10 µM [14]: 43.2%
inhibition of growth at 10 µM [15]: 49%
inhibition of growth at 10 µM [16]: 74.5%
inhibition of growth at 10 µM [17]: 40.6%
inhibition of growth at 10 µM [18]: 35.5%
inhibition of growth at 10 µM [19]: 84%
inhibition of growth at 10 µM [20]: 84.7%
GI50 [21]: 4.2 µM
LC50 [21]: > 100 µM
TGI [21]: 91.7 µM
inhibition of growth at 10 µM [22]: 58.4%
RatioGI50 (Cancer cell lines [23]): 2 - 10
inhibition of growth at 10 µM [24]: 44.9%
RatioGI50 (Cancer cell lines [25]): 2 - 10
GI50 [26]: 10.6 µM
LC50 [26]: > 100 µM
TGI [26]: 93.5 µM
RatioGI50 (Cancer cell lines [27]): 2 - 10
inhibition of growth at 10 µM [28]: 57.4%
inhibition of growth at 10 µM [29]: 60.4%
inhibition of growth at 10 µM [30]: 29.7%
inhibition of growth at 10 µM [31]: 84.4%
inhibition of growth at 10 µM [32]: 50.7%
inhibition of growth at 10 µM [33]: 68.9%
inhibition of growth at 10 µM [34]: 72.3%

COc1cc(CSc2nc3ccc(Cl)cc3c(=O)n2Cc2ccccc2)cc(OC)c1OC
inhibition of growth at 10 µM [1]: 61.2%
inhibition of growth at 10 µM [2]: 72.9%
inhibition of growth at 10 µM [3]: 60.7%
inhibition of growth at 10 µM [4]: 48%
GI50 [5]: 3.1 µM
LC50 [5]: 87.5 µM
TGI [5]: 86.3 µM
inhibition of growth at 10 µM [6]: 76%
RatioGI50 (Cancer cell lines [7]): 2 - 10
inhibition of growth at 10 µM [8]: 28.7%
inhibition of growth at 10 µM [9]: 86.9%
inhibition of growth at 10 µM [10]: 84.8%
IC50 (Dihydrofolate reductase): 4 µM
inhibition of growth at 10 µM [11]: 88.3%
inhibition of growth at 10 µM [12]: 47.1%
RatioGI50 (Leukemia cell): 2 - 10
inhibition of growth at 10 µM [13]: 53.5%
inhibition of growth at 10 µM [14]: 50%
inhibition of growth at 10 µM [15]: 56.6%
inhibition of growth at 10 µM [16]: 67.2%
inhibition of growth at 10 µM [17]: 75.7%
inhibition of growth at 10 µM [18]: 94.2%
inhibition of growth at 10 µM [19]: 76.9%
inhibition of growth at 10 µM [20]: 70.6%
GI50 [21]: 4.4 µM
LC50 [21]: 98.9 µM
TGI [21]: 55.2 µM
inhibition of growth at 10 µM [22]: 59.1%
RatioGI50 (Cancer cell lines [23]): 2 - 10
inhibition of growth at 10 µM [24]: 52.5%
RatioGI50 (Cancer cell lines [25]): 2 - 10
GI50 [26]: 4.4 µM
LC50 [26]: 96.5 µM
TGI [26]: 52.3 µM
RatioGI50 (Cancer cell lines [27]): 2 - 10
inhibition of growth at 10 µM [28]: 73.3%
inhibition of growth at 10 µM [29]: 69.5%
inhibition of growth at 10 µM [30]: 61.5%
inhibition of growth at 10 µM [31]: 85.7%
inhibition of growth at 10 µM [32]: 56.3%
inhibition of growth at 10 µM [33]: 57.8%
inhibition of growth at 10 µM [34]: 74.4%
